Common to all, as to assay type: functional, cell-based
Experiment [1] relates to L1210. Kind of experiment: Compound level in L1210 cells after 72 h. The settings on record: Mus musculus. The essentials:
(§1)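 L1210 cells held in 5 mM DFMO for 72 h before polyamine addition and through a further 72 h, refed at 72 h; controls without DFMO cultured 72 h in total. Intracellular polyamines reported as nmol/mg protein (detection limit 0.2). Mean ± SD from at least four separate experiments.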

Experiment [2] deals with SV3T3. Kind of experiment: Compound level in DFMO-treated SV3T3 cells at 0 h. The settings on record: Mus musculus. In a few lines:
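SV-3T3 fibroblasts (experiment A) held in 5 mM DFMO for 72 h before polyamine addition and throughout a further 72 h. Intracellular polyamines expressed as nmol/mg protein (detection limit 0.05). SD from at least four separate experiments, or duplicate where no SD is given.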

Experiment [3] relates to SV3T3. Kind of experiment: Compound level in SV3T3 cells after 96 hr. The conditions noted are these: Mus musculus.
Experiment [4] deals with HT-29. Kind of experiment: Compound level in HT-29 cells after 96 h. The settings on record: Homo sapiens. In a few lines: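 HT29 experiment B: 5 mM DFMO for 120 h before addition and throughout a further 96 h; refed at 96 h. Cells without DFMO cultured 96 h in total. Polyamines measured as nmol/mg protein (detection limit 0.2). SD from at least four separate experiments.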

Experiment [5] has as its system L1210. Kind of experiment: Compound level in 72 hr DFMO (5 mM)-treated L1210 cells after exposure to 10 uM spermidine. The conditions noted are these: Mus musculus. In a few lines: as §1
In experiment [6] the test system is HT-29. Kind of experiment: Compound level in HT-29 cells after 72 h. The conditions noted are these: Homo sapiens.

Structures are written as SMILES.

In the case of `NCCCCN`, the Level (nM (mg of protein)-1) worked out at 5.8 with L1210 [1]; 0.5 in the experiment with SV3T3 [2]; 0.9 with SV3T3 [3]; 5.9 in the experiment with HT-29 [4]; 0.8 with L1210 [5]; 4.4 with HT-29 [6].

For the origin of these results see ChEMBL document CHEMBL1125378, “alpha-Methyl polyamines: metabolically stable spermidine and spermine mimics capable of supporting growth in cells depleted of polyamines” (J Med Chem, 1992).
